Screening data (PubChem)
GSTO1 inh – counter-screen for RBBP9 inhibitors: inhibitors of human GSTO1 | inhibition, % at 5.96 µM | hit rate 1.1% among 300,000 | P78417 | AID 1974 | recombinant GSTO1, activity-based probe fluorescence polarization;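 active means inhibition above the campaign mean inhibition plus 3 SD, cut at about 35% in these data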
Target sequence (P78417 whole entry, looked up): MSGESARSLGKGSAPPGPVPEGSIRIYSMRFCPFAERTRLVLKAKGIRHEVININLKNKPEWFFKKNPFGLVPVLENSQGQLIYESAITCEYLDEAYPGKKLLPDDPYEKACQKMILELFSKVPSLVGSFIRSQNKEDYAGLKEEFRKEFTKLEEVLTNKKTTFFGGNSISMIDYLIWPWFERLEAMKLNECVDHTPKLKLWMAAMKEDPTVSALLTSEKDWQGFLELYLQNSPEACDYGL
Fh CTSL1 inh – counter-screen for PFM18AAP inhibitors: inhibitors of F. hepatica cathepsin L1; recombinant F. hepatica cathepsin L1, Z-Leu-Arg-MCA fluorescence; inhibition, % at 5.96 µM; hit rate 0.49% among 300,000;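 active means inhibition above the mean of all tested compounds plus 3 SD, set per screening campaign, cut at about 17% in these data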
TDP2 absorb – blocks human TDP2 phosphodiesterase activity; O95551; inhibition, % at 12.8 µM; AID 720702; recombinant TDP2, T5PNP hydrolysis, p-nitrophenol absorbance 415 nm; hit rate 0.34% among 370,000;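 active means inhibition above the mean of all tested compounds plus 3 SD, set per campaign, cut at about 25% in these data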
Target sequence (O95551 whole entry, looked up): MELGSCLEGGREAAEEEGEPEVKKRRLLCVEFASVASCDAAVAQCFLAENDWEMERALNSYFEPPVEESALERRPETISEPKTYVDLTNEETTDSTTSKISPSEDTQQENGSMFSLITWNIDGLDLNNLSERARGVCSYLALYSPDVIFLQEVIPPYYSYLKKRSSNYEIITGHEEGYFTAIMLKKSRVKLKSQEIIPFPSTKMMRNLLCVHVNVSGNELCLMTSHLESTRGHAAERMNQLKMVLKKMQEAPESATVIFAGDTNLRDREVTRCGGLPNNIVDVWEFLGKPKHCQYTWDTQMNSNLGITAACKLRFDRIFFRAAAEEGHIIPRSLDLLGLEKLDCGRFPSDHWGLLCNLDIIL
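Material: recombinant human TDP2; quantity: TDP2 enzyme at 120 nM final; medium: Tris-HCl pH 7.5 with MgCl2; compound: single concentration, 12.8 µM nominal, with 1% DMSO; incubation: 2 h enzyme incubation at 37 °C; signal: epi absorbance; measure: percent inhibition; benchmarks: high control without enzyme, low control DMSO plus TDP2; repeats: singlicate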
PAD4 inh – blocks human protein arginine deiminase 4. inhibition, % at 6.36 µM. AID 485272. Q9UM07. hit rate 0.41% among 330,000. recombinant PAD4, RCA probe fluorescence polarization;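 active means percent inhibition above a cutoff equal to the mean of all tested compounds plus 3 SD, cut at about 15% in these data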
Apaf-1 inh – human Apaf-1 inhibition; O14727; reconstituted apoptosome caspase-3 activity, DEVD-Rh110 fluorescence; inhibition, % at 20 µM; hit rate 0.71% among 330,000; AID 489030; active means inhibition of at least 40% at 20 µM
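Assay system – apoptosome proteins · Medium – Hepes buffer, pH 7.5 · Also added – cytochrome c with DEVD-Rh110 · Timing – 30 min compound preincubation, 50 min activation, room temperature · Detection – Rh110 fluorescence, excitation 480 nm, emission 540 nm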
GSTO1 inh conf – GSTO1 (human) inhibition, confirmation; shares compounds with GSTO1 inh; recombinant GSTO1, probe fluorescence polarization; inhibition, % at 5.96 µM; hit rate 54% among 2,400; AID 2176;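 active means inhibition above the primary screen's cutoff, its mean inhibition plus 3 SD, cut at about 35% in these data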;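 further: loss of polarization as inhibitors block binding of rhodamine sulfonate ester activity probe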
GSTO1 recomb ABPP – GSTO1 (human) inhibition by gel ABPP. shares compounds with GSTO1 inh. recombinant GSTO1, gel ABPP SE-Rh probe fluorescence. inhibition, % at 1 µM. hit rate 30% among 130. AID 463110;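 active means inhibition of the enzyme GSTO1 above about 75%, limit read from the data; inactive means inhibition below that limit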
Hits are given with their value; - = inactive; . = no result shown. Most compounds without a hit are left out; they make up all but 1.8% or so of the library.

SMILES	GSTO1 inh	Fh CTSL1 inh	TDP2 absorb	PAD4 inh	Apaf-1 inh	GSTO1 inh conf	others
Cc1cc2nc(CCl)cc(=O)n2[nH]1	104	-	-	-	-	93	GSTO1 recomb ABPP=-
O=[N+]([O-])c1ccc(Cl)c2c1C1C=CCC1C(c1ccccn1)N2 (stereo not given)	39	-	-	-	-	-
CC(C)c1ccc(S(=O)(=O)/N=C2\C=C(NS(=O)(=O)c3ccccc3)C(=O)c3ccccc32)cc1	78.6	-	25.2	-	.	75.0
Oc1ccc(O)c(/C(=N/Nc2ccccc2)c2ccccc2)c1	39.8	-	.	-	-	-
O=C(CCl)N1N=C(c2ccco2)CC1c1ccco1 (stereo not given)	89.6	-	-	-	-	97.0
O=C(O)C1Cc2ccccc2CN1C(=O)CCl (stereo not given)	70.3	-	-	-	-	97.6	GSTO1 recomb ABPP=82.0
CCOC(=O)C1=C(C)OC(N)=C(C#N)C1c1ccoc1 (stereo not given)	-	-	-	-	-	.
Cc1nnc2c(SC(C)C)nc3ccccc3n12	41.6	-	-	-	-	-
O=C(CSc1ncn[nH]1)Nc1ccc(Cl)c(Cl)c1	51.7	-	-	-	-	-
Cc1ccc(NC(=O)Cc2cccc(OC(F)F)c2)c(S(=O)(=O)N2CCOCC2)c1	.	.	-	.	.	.
O=C1COc2ccc(C(=O)NCc3ccc4c(c3)OCO4)cc2N1	43.3	-	-	-	-	-
O=C(O)/C=C\C(=O)Nc1ccc(N2CCN(c3ccc(Cl)cc3)CC2)cc1	59.2	-	-	-	-	-
COc1ccc(/C=N/NC(=O)c2ccn[nH]2)cc1CSc1ccccn1	47	-	-	-	-	-
CC(=O)c1cc2c(cc1NC(=O)c1cccc(S(=O)(=O)N3CCN(C)CC3)c1)OCO2	61	-	-	-	-	-
COc1ccc(NC(=O)CCN2CCN(S(=O)(=O)c3ccc(Br)cc3)CC2)cc1	71.0	-	-	-	-	-
Cc1ccc(-c2csc3nc4cc(C(=O)NC5CCC(O)CC5)ccc4c(=O)n23)cc1 (stereo not given)	38.9	-	-	-	-	-
O=C1C2C(CC3c4ccccc4CCN32)CN1c1ccccc1 (stereo not given)	.	.	-	.	.	.
CC(C)(C)OC(=O)NCc1cc(F)ccc1/C=C/S(=O)(=O)NCc1ccc(F)cc1	.	.	-	.	.	.
Cc1nccn1-c1ccc(NC(=O)[C@@H](Cc2ccccc2)NC(=O)[C@H]2O[C@@H](n3ccc(=O)[nH]c3=O)[C@H](O)[C@@H]2O)cc1	.	.	-	.	.	.
O=C(NC1CCCC1)[C@@H]1CCCN1C(=O)[C@@H](NS(=O)(=O)c1ccc(F)cc1F)c1ccccc1	.	.	-	.	.	.
COc1ccc(N/N=C(C)/C(=N/O)C(=O)Nc2ccccc2)cc1	40	-	-	-	-	-
COC(=O)[C@]12C[C@H](CC(=O)NCc3ccc(C)o3)C(=O)N(Cc3ccco3)C1=C[C@H](C1CCCC1)O[C@@H]2C	.	.	-	.	.	.
CC(C)c1ccc(NC(=O)C[n+]2ccn(C3=C([O-])c4ccccc4C3=O)c2)cc1	-	-	-	-	-	.
CCOc1ccc(/C=C2\NCCc3cc(OCC)c(OCC)cc32)cc1OCC	.	.	-	.	.	.
CCCCOc1ccc(-c2ncc(C(=O)O)c(C)n2)cc1	43.4	-	-	-	-	-
SMILES	GSTO1 inh	Fh CTSL1 inh	TDP2 absorb	PAD4 inh	Apaf-1 inh	GSTO1 inh conf	others
O=C(CSc1nnc(-c2ccco2)o1)c1ccc(F)c(F)c1	37.5	-	-	-	-	-
COc1ccc2c(c1)oc(=O)c1cc(OC)ccc12	-	-	-	-	-	.
O=C(NC1CCCCC1)C(c1cccnc1)N(C(=O)CCl)c1ccc(F)cc1 (stereo not given)	94.7	-	-	-	.	97.3	GSTO1 recomb ABPP=82.0
CC(C)OP(=O)(OC(C)C)C1(NS(=O)(=O)c2ccc(Cl)cc2)C=C(Cl)C(=O)C(Cl)=C1	62	-	-	-	-	44
Cc1nnc(SCC(=O)c2cc(C)n(-c3c(C)n(C)n(-c4ccccc4)c3=O)c2C)s1	37.8	-	-	-	-	-
CC1(OC(=O)c2cccs2)C(=O)C=C2C=C3CCCN3C=C2C1=O (stereo not given)	60	-	.	15	62	62
O=C(CCl)N1N=C(c2cccs2)CC1c1ccco1 (stereo not given)	92.0	27.3	-	-	-	100.2
CN1C(c2ccccc2)CC2CN(c3ccccc3)C(=O)C21 (stereo not given)	.	.	-	.	.	.
COc1ccc(C(C(=O)N(C)C2CCCC2)N(Cc2ccc(F)cc2)C(=O)c2ccc3ccccc3c2)cc1OC (stereo not given)	.	.	-	.	.	.
COC(CNC(=O)[C@H](Cc1c[nH]c2ccccc12)NC1(C(=O)NC2CCCCC2)CCCCC1)OC	.	.	-	.	.	.
COC(=O)c1cccc(Cn2ccc3ccc(-c4ccc5ccn(C(=O)c6cccc(OC)c6)c5c4)cc32)c1	.	.	-	.	.	.
O=S(=O)([N-]c1nc2ccccc2nc1-[n+]1ccc(CCCc2ccccc2)cc1)c1cccs1	-	-	-	-	-	.
O=C(CCS(=O)(=O)c1ccccc1)Nc1ccc(F)cc1Cl	.	.	-	.	.	.
CCCCN(C)C(=O)c1cccc(OC2CCN(CC(C)(C)C)CC2)c1	-	-	-	-	-	.
COC(=O)[C@]12C[C@H](CC(=O)NCc3ccc(OC)c(OC)c3)C(=O)N(CCC3=CCCCC3)C1=C[C@H](C(C)(C)C)O[C@@H]2C	.	.	-	.	.	.
CCOc1ccc(C(=O)Oc2cc(C)[nH]c(=O)c2[N+](=O)[O-])cc1	61.4	-	-	-	-	-
COC(=O)C1=C(C)N(C)C(=NCc2ccccc2C(F)(F)F)NC1c1ccc(F)cc1 (stereo not given)	.	.	-	.	.	.
O=c1[nH][nH]c(=S)n1C1CCCCC1	-	-	.	-	-	.
C=CCOc1ccccc1CN(C(=O)CCl)c1ccc2c(c1)OCO2	95.2	-	-	-	-	86.0	GSTO1 recomb ABPP=75.0
CCCCN1CCS(=O)(=O)N(Cc2cn(Cc3ccc(C)cc3)nn2)C(C(=O)OC)C1 (stereo not given)	.	.	-	.	.	.
CN(C)c1ccc(N2C(=O)CC(Nc3ccc(N4CCOCC4)cc3)C2=O)cc1 (stereo not given)	-	-	-	-	-	.
COC(=O)CN1C(=O)C2(C(C#N)=C(N)Oc3c2c(C)nn3-c2ccccc2)c2ccccc21 (stereo not given)	41.7	-	-	-	-	-
CCN(CC)c1ccc2c(O)cc(=O)oc2c1	53.6	-	-	-	-	-
Cc1cc(/C=C2\SC(=S)NC2=O)c(C)n1-c1cccc(O)c1	53.5	-	-	-	-	51.3
CC(C)C[C@H]1COc2cc(N3CCSCC3)ccc2S(=O)(=O)N1C	.	.	-	.	.	.
COc1ccc(OC)c2c1C(=O)C(Cl)=C(Cl)C2=O	57.5	-	-	-	-	-
CC(C)N(CCNS(=O)(=O)c1ccc(Cl)cc1)C(C)C	-	-	-	-	-	.
COc1cccc(C(=O)CSc2nnc(-c3cc(OC)c(OC)c(OC)c3)o2)c1	-	-	-	-	-	.
